Measured values as given in ChEMBL document CHEMBL2046370, “Beta-carboline alkaloids derived from the ascidian Synoicum sp” (Bioorg Med Chem, 2012).
Converted amounts (≈) assume the structure as drawn.

How the values were obtained:
[1] = target: Isocitrate lyase (Candida albicans, UniProt Q9P8Q7); assay: Inhibition of Candida albicans recombinant ICL assessed as formation of glyoxylate phenylhydrazone by spectrophotometry
Summary of the method: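 Recombinant enzyme assayed spectrophotometrically with isocitrate and phenylhydrazine present. Absorbance at 324 nm was monitored for glyoxylate phenylhydrazone formation, and IC50 was determined.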

[2] = test system: Candida albicans; assay: Antifungal activity against Candida albicans ATCC 10231 after 48 to 72 hrs; assay type: functional
[3] = test system: Aspergillus fumigatus; assay: Antifungal activity against Aspergillus fumigatus HIC 6094 after 48 to 72 hrs; assay type: functional
[4] = test system: Trichophyton mentagrophytes; assay: Antifungal activity against Trichophyton mentagrophytes IFO 40996 after 48 to 72 hrs; assay type: functional
[5] = test system: Trichophyton rubrum; assay: Antifungal activity against Trichophyton rubrum IFO 9185 after 48 to 72 hrs; assay type: functional
[6] = test system: Micrococcus luteus; assay: Antibacterial activity against Micrococcus luteus IFC 12708 after 24 hrs; assay type: functional; details: IFC 12708, 24 h
[7] = test system: Salmonella typhimurium; assay: Antibacterial activity against Salmonella typhimurium ATCC 14028 after 24 hrs; assay type: functional, Salmonella enterica subsp. enterica serovar Typhimurium; details: Salmonella enterica, ATCC 14028, 24 h
[8] = test system: Escherichia coli; assay: Antibacterial activity against Escherichia coli ATCC 35270 after 24 hrs; assay type: functional; details: ATCC 35270, 24 h
[9] = test system: Staphylococcus aureus; assay: Antibacterial activity against Staphylococcus aureus ATCC 6538p after 24 hrs; assay type: functional
[10] = test system: Bacillus subtilis; assay: Antibacterial activity against Bacillus subtilis ATCC 6633 after 24 hrs; assay type: functional; details: ATCC 6633, 24 h
[11] = test system: Proteus vulgaris; assay: Antibacterial activity against Proteus vulgaris ATCC 3851 after 24 hrs; assay type: functional; details: ATCC 3851, 24 h
[12] = test system: A549; assay: Cytotoxicity against human A549 cells by MTT assay; assay type: functional; details: read-out: LC50 (the source's name)
[13] = target: T1, Sortase A (Staphylococcus aureus, UniProt Q9S446); assay: Inhibition of Staphylococcus aureus ATCC 6538p recombinant SrtA; design: species or system ATCC 6538p r
T1 sequence (Q9S446 whole entry): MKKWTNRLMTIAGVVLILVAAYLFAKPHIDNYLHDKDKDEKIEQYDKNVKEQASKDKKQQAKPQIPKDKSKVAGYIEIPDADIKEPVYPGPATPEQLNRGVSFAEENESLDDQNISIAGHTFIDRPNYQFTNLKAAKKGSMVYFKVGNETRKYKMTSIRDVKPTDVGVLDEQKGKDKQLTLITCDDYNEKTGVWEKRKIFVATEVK

[14] = Inhibition of porcine cerebral cortex Na+/K+ ATPase assessed as formation of fluorescent 3-O-methylfluorescein from 3-O-methylfluorescein phosphate by fluorometry; assay type: tissue-based, Sus scrofa

Isocitrate lyase, sequence (Q9P8Q7 whole entry): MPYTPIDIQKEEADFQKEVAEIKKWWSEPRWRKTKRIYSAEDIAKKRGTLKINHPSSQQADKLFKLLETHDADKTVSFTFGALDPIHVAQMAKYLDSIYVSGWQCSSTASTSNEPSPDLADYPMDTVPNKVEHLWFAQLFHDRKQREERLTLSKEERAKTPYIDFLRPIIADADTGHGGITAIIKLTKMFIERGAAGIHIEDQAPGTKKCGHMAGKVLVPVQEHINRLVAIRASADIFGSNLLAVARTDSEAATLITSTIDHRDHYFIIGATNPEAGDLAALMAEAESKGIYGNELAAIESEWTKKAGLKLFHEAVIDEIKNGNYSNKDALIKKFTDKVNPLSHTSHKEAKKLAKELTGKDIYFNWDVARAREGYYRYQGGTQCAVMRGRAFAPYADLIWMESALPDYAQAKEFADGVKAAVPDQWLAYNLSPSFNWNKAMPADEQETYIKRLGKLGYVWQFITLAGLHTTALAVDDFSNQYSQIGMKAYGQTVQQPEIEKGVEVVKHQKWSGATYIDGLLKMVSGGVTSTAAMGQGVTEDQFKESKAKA

SMILES	IC50 [1]	MIC [2]	MIC [3]	MIC [4]	MIC [5]	MIC [6]	MIC [7]	MIC [8]	MIC [9]	MIC [10]	MIC [11]	CC50 [12]	IC50 [13]	IC50 [14]
O=C(O)CC[N+](=O)[O-]	38.6 µM	–	–	–	–	–	–	–	–	–	–	–	–	–
C[C@@H]1[C@H](O)[C@@H](C)/C=C/C=C/C=C/C=C/C=C/C=C/C=C/[C@H](O[C@@H]2O[C@H](C)[C@@H](O)[C@H](N)[C@@H]2O)C[C@@H]2O[C@](O)(C[C@@H](O)C[C@@H](O)[C@H](O)CC[C@@H](O)C[C@@H](O)CC(=O)O[C@H]1C)C[C@H](O)[C@H]2C(=O)O [AMPHOTERICIN B]	–	0.39 µg/mL (≈ 0.422 µM)	0.78 µg/mL (≈ 0.844 µM)	0.39 µg/mL (≈ 0.422 µM)	0.78 µg/mL (≈ 0.844 µM)	–	–	–	–	–	–	–	–	–
CC1(C)S[C@@H]2[C@H](NC(=O)[C@H](N)c3ccccc3)C(=O)N2[C@H]1C(=O)O [AMPICILLIN]	–	–	–	–	–	0.39 µg/mL (≈ 1.12 µM)	0.78 µg/mL (≈ 2.23 µM)	6.25 µg/mL (≈ 17.9 µM)	0.39 µg/mL (≈ 1.12 µM)	0.78 µg/mL (≈ 2.23 µM)	0.39 µg/mL (≈ 1.12 µM)	–	–	–
COc1cccc2c1C(=O)c1c(O)c3c(c(O)c1C2=O)C[C@@](O)(C(=O)CO)C[C@@H]3O[C@H]1C[C@H](N)[C@H](O)[C@H](C)O1 [DOXORUBICIN]	–	–	–	–	–	–	–	–	–	–	–	3.3 µM	–	–
O=C(c1ccc(O)cc1)c1nccc2c1[nH]c1ccccc12 [EUDISTOMIN Y1]	48.2 µM	50 µg/mL (≈ 173 µM)	50 µg/mL (≈ 173 µM)	100 µg/mL (≈ 347 µM)	50 µg/mL (≈ 173 µM)	> 100 µg/mL	> 100 µg/mL	> 100 µg/mL	> 100 µg/mL	> 100 µg/mL	> 100 µg/mL	59 µM	> 347 µM	–
O=C(c1ccc(O)cc1)c1nccc2c1[nH]c1ccc(Br)cc12 [EUDISTOMIN Y2]	50.2 µM	6.25 µg/mL (≈ 17 µM)	> 100 µg/mL	> 100 µg/mL	> 100 µg/mL	25 µg/mL (≈ 68.1 µM)	50 µg/mL (≈ 136 µM)	> 100 µg/mL	50 µg/mL (≈ 136 µM)	25 µg/mL (≈ 68.1 µM)	25 µg/mL (≈ 68.1 µM)	65.6 µM	> 272 µM	209 µM
O=C(c1ccc(O)c(Br)c1)c1nccc2c1[nH]c1ccccc12 [EUDISTOMIN Y3]	> 272 µM	> 100 µg/mL	> 100 µg/mL	> 100 µg/mL	> 100 µg/mL	12.5 µg/mL (≈ 34 µM)	6.25 µg/mL (≈ 17 µM)	100 µg/mL (≈ 272 µM)	12.5 µg/mL (≈ 34 µM)	12.5 µg/mL (≈ 34 µM)	6.25 µg/mL (≈ 17 µM)	253 µM	> 272 µM	22.5 µM
O=C(c1ccc(O)c(Br)c1)c1nccc2c1[nH]c1ccc(Br)cc12 [EUDISTOMIN Y4]	–	> 100 µg/mL	> 100 µg/mL	> 100 µg/mL	> 100 µg/mL	1.56 µg/mL (≈ 3.5 µM)	0.39 µg/mL (≈ 0.874 µM)	50 µg/mL (≈ 112 µM)	3.12 µg/mL (≈ 7.01 µM)	0.78 µg/mL (≈ 1.75 µM)	0.39 µg/mL (≈ 0.874 µM)	48.4 µM	163 µM	7.5 µM
O=C(c1cc(Br)c(O)c(Br)c1)c1nccc2c1[nH]c1ccccc12 [EUDISTOMIN Y5]	–	> 100 µg/mL	> 100 µg/mL	> 100 µg/mL	> 100 µg/mL	3.12 µg/mL (≈ 7.01 µM)	0.78 µg/mL (≈ 1.75 µM)	100 µg/mL (≈ 224 µM)	6.25 µg/mL (≈ 14 µM)	3.12 µg/mL (≈ 7.01 µM)	1.56 µg/mL (≈ 3.5 µM)	85.4 µM	146 µM	19.8 µM
O=C(c1cc(Br)c(O)c(Br)c1)c1nccc2c1[nH]c1ccc(Br)cc12 [EUDISTOMIN Y6]	–	> 100 µg/mL	> 100 µg/mL	> 100 µg/mL	> 100 µg/mL	1.56 µg/mL (≈ 2.97 µM)	0.39 µg/mL (≈ 0.743 µM)	50 µg/mL (≈ 95.2 µM)	1.56 µg/mL (≈ 2.97 µM)	1.56 µg/mL (≈ 2.97 µM)	0.78 µg/mL (≈ 1.49 µM)	60 µM	> 190 µM	10.1 µM
O=C(c1cc(Br)c(O)c(Br)c1)c1nccc2c1[nH]c1cc(Br)ccc12 [EUDISTOMIN Y7]	–	> 100 µg/mL	> 100 µg/mL	> 100 µg/mL	> 100 µg/mL	1.56 µg/mL (≈ 2.97 µM)	0.78 µg/mL (≈ 1.49 µM)	50 µg/mL (≈ 95.2 µM)	3.12 µg/mL (≈ 5.95 µM)	0.78 µg/mL (≈ 1.49 µM)	0.78 µg/mL (≈ 1.49 µM)	59 µM	> 190 µM	11.3 µM
Oc1ccc(C(O)c2nccc3c2[nH]c2ccccc23)cc1 (stereo not given) [EUDISTOMIN Y8]	68.9 µM	> 100 µg/mL	> 100 µg/mL	> 100 µg/mL	> 100 µg/mL	100 µg/mL (≈ 344 µM)	> 100 µg/mL	> 100 µg/mL	100 µg/mL (≈ 344 µM)	100 µg/mL (≈ 344 µM)	> 100 µg/mL	> 344 µM	> 344 µM	> 344 µM
Oc1ccc(C(O)c2nccc3c2[nH]c2ccc(Br)cc23)cc1Br (stereo not given) [EUDISTOMIN Y9]	–	> 100 µg/mL	> 100 µg/mL	> 100 µg/mL	> 100 µg/mL	> 100 µg/mL	> 100 µg/mL	> 100 µg/mL	6.25 µg/mL (≈ 13.9 µM)	> 100 µg/mL	> 100 µg/mL	17.9 µM	> 223 µM	33.3 µM
Oc1c(Br)cc(C(O)c2nccc3c2[nH]c2ccccc23)cc1Br (stereo not given) [EUDISTOMIN Y10]	–	> 100 µg/mL	> 100 µg/mL	> 100 µg/mL	> 100 µg/mL	12.5 µg/mL (≈ 27.9 µM)	12.5 µg/mL (≈ 27.9 µM)	> 100 µg/mL	25 µg/mL (≈ 55.8 µM)	25 µg/mL (≈ 55.8 µM)	12.5 µg/mL (≈ 27.9 µM)	> 223 µM	> 223 µM	122 µM
Oc1c(Br)cc(C(O)c2nccc3c2[nH]c2ccc(Br)cc23)cc1Br (stereo not given) [EUDISTOMIN Y11]	–	> 100 µg/mL	> 100 µg/mL	> 100 µg/mL	> 100 µg/mL	3.12 µg/mL (≈ 5.93 µM)	3.12 µg/mL (≈ 5.93 µM)	100 µg/mL (≈ 190 µM)	6.25 µg/mL (≈ 11.9 µM)	3.12 µg/mL (≈ 5.93 µM)	3.12 µg/mL (≈ 5.93 µM)	> 190 µM	> 190 µM	32.8 µM
Cc1ccc(S(=O)(=O)Oc2ccc(C(O)c3nccc4c3[nH]c3ccc(Br)cc34)cc2Br)cc1 (stereo not given) [EUDISTOMIN Y12]	> 166 µM	> 100 µg/mL	> 100 µg/mL	> 100 µg/mL	> 100 µg/mL	> 100 µg/mL	> 100 µg/mL	> 100 µg/mL	> 100 µg/mL	> 100 µg/mL	> 100 µg/mL	63.3 µM	> 166 µM	–
OC(c1ccccc1)c1nccc2c1[nH]c1ccc(Br)cc12 (stereo not given) [EUDISTOMIN Y13]	> 283 µM	> 100 µg/mL	> 100 µg/mL	> 100 µg/mL	> 100 µg/mL	100 µg/mL (≈ 283 µM)	> 100 µg/mL	> 100 µg/mL	> 100 µg/mL	100 µg/mL (≈ 283 µM)	> 100 µg/mL	49 µM	> 283 µM	–
C[C@@H]1O[C@@H](O[C@H]2C[C@@H](O)[C@]3(CO)[C@H]4[C@H](O)C[C@]5(C)[C@@H](C6=CC(=O)OC6)CC[C@]5(O)[C@@H]4CC[C@]3(O)C2)[C@H](O)[C@H](O)[C@H]1O [OUABAIN]	–	–	–	–	–	–	–	–	–	–	–	–	–	6.3 µM
